Reference: ChEMBL document CHEMBL1140649, “Design, synthesis, and preliminary biological evaluation of a novel triazole analogue of ceramide” (Bioorg Med Chem Lett, 2007)
Calls of active or inactive are those of the source. The calls are words filed in the database; no cut-off is given here.

How the values were obtained:
Type in all cases: functional, cell-based
Settings in all cases: Homo sapiens
K562 [1] = assay: Induction of apoptosis in K562 cells assessed as DNA fragmentation after 18 hrs by agarose gel electrophoresis
Summary of the method: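 Cells in 100-mm dishes exposed to various concentrations for 18 h. Lysed in 50 mM Tris-HCl pH 7.5, 20 mM EDTA, 1% NP-40 for 5 min at 4 °C. SDS added (final 1%) for 1 h at 56 °C, then proteinase K (final 2.5 µg/µl) for 2 h at 37 °C. DNA precipitated with ammonium acetate (final 5 M) and ethanol. 5 µg run on 2% agarose gel.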

NCI-H358 = assay: Cytotoxicity against NCI-H358 cells assessed as cell survival by SRB assay
K562 [2] = assay: Cytotoxicity against K562 cells assessed as cell survival by MTT assay
Summary of the method: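 Suspension leukemia cells seeded, 24 h, then 48 h treatment with compounds diluted from ethanol stock into medium. MTT added (final 500 µg/ml), 3 h at 37 °C. Medium removed, formazan dissolved in DMSO, absorbance at 570 nm. Survival relative to solvent-treated controls; EC50 (concentration giving 50% survival) by non-linear regression; minimum of three experiments.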

HCT-116 = assay: Cytotoxicity against HCT116 cells assessed as cell survival by SRB assay

**Q.** With `CCCCCCCCCCCCCC[C@@H](O)[C@@H](O)[C@H](CO)n1cc(CCCC)nn1` as the compound, how does the Activity (K562 [1]) read?
**A.** Active

**Q.** What about the EC50 (NCI-H358) of the same compound?
**A.** 12.9 µM

**Q.** What about the EC50 (K562 [2]) of the same compound?
**A.** 14.5 µM

**Q.** And the EC50 (HCT-116)?
**A.** 12.9 µM

**Q.** `CCCCCCCCCCCCC/C=C/[C@@H](O)[C@H](CO)n1cc(CCC)nn1` was tested. Which EC50 (NCI-H358) did it give?
**A.** 15.7 µM

**Q.** What about the EC50 (K562 [2]) of the same compound?
**A.** 13 µM

**Q.** What about the EC50 (HCT-116) of the same compound?
**A.** 16 µM

**Q.** Which EC50 (NCI-H358) does the source give for `CCCCCCCCCCCCC/C=C/[C@@H](O)[C@H](CO)n1cc(CCCCCC)nn1` here?
**A.** 12.8 µM

**Q.** What about the EC50 (K562 [2]) of the same compound?
**A.** 8.2 µM

**Q.** What about the EC50 (HCT-116) of the same compound?
**A.** 12.5 µM

**Q.** Which results are given for `CCCCCCCCCCCCCC[C@@H](O)[C@@H](O)[C@H](CO)n1cc(CCCCCCCCCCCCC)nn1`?
**A.** EC50 (NCI-H358): > 50 µM; EC50 (K562 [2]): > 50 µM; EC50 (HCT-116): > 50 µM

**Q.** Which results are given for `CCCCCCCCCCCCC/C=C/[C@@H](O)[C@H](CO)n1cc(CCCC)nn1`?
**A.** Activity (K562 [1]): Active; EC50 (NCI-H358): 13.6 µM; EC50 (K562 [2]): 12.3 µM; EC50 (HCT-116): 12.9 µM

**Q.** With `CCCCCCCCCCCCCC[C@@H](O)[C@@H](O)[C@H](CO)n1cc(CCC)nn1` as the compound, how does the EC50 (NCI-H358) read?
**A.** 13.2 µM

**Q.** And the EC50 (K562 [2])?
**A.** 14.9 µM

**Q.** And the EC50 (HCT-116)?
**A.** 13.9 µM

**Q.** Which EC50 (NCI-H358) does the source give for `CCCCCCCCCCCCC/C=C/[C@@H](O)[C@H](CO)n1cc(CCCCCCCCCCCCCCCCCCCCCCCC)nn1` here?
**A.** > 50 µM

**Q.** And the EC50 (K562 [2])?
**A.** > 50 µM

**Q.** What about the EC50 (HCT-116) of the same compound?
**A.** > 50 µM

**Q.** Which results are given for `CCCCCCCCCCCCCCCCCCCCCCCCc1cn([C@@H](CO)[C@H](O)[C@H](O)CCCCCCCCCCCCCC)nn1`?
**A.** EC50 (NCI-H358): > 50 µM; EC50 (K562 [2]): > 50 µM; EC50 (HCT-116): > 50 µM

**Q.** What does the source list for `CCCCCCCCCCCCCC[C@@H](O)[C@@H](O)[C@H](CO)n1cc(CCCCCC)nn1`?
**A.** EC50 (NCI-H358): 13.7 µM; EC50 (K562 [2]): 12.6 µM; EC50 (HCT-116): 12 µM

**Q.** Which results are given for `CCCCCCCCCCCCC/C=C/[C@@H](O)[C@H](CO)NC(C)=O`?
**A.** EC50 (NCI-H358): 19.6 µM; EC50 (K562 [2]): 35.1 µM; EC50 (HCT-116): 24.5 µM

**Q.** `CCCCCCCCCCCCC/C=C/[C@@H](O)[C@H](CO)n1cc(CCCCCCCCCCCCC)nn1` was tested. Which EC50 (NCI-H358) did it give?
**A.** > 50 µM

**Q.** And the EC50 (K562 [2])?
**A.** > 50 µM

**Q.** What about the EC50 (HCT-116) of the same compound?
**A.** > 50 µM
